# Measurements gathered from unrelated publications.
# Lines come from different studies, so protocols differ.
# SIRT6: NAD-dependent protein deacylase sirtuin-6 (SIRT6, Homo sapiens, UniProt Q8N6T7)
# ALK C1156Y: ALK tyrosine kinase receptor (ALK, Homo sapiens, UniProt Q9UM73, C1156Y)
# PBK: Lymphokine-activated killer T-cell-originated protein kinase (PBK, Homo sapiens, UniProt Q96KB5)
# VRK1: Serine/threonine-protein kinase VRK1 (VRK1, Homo sapiens, UniProt Q99986)
# BRD7: Bromodomain-containing protein 7 (BRD7, Homo sapiens, UniProt Q9NPI1)
SMILES,target,read-out,action,method,tested at,quantity,result
NC(=O)c1ccc(C(=O)NOCc2ccc3nccnc3c2)cc1,SIRT6,enzyme activity,inhibitor,fluorescence,100 µM,inhibition,61.4%
Cc1cnc(NC2CCOCC2)nc1-n1cnc(C(=O)NC(CN)c2cc(F)cc(Cl)c2)c1 (stereo not drawn),"Angiopoietin-1 receptor (TEK, Homo sapiens, UniProt Q02763, R849W)",enzyme activity,inhibitor,radiometric,1 µM,remaining activity,100%
CC/C(=N\NC(=O)NCc1cccc(O)c1)c1ccc(O)c(C)c1O,ALK C1156Y,enzyme activity,inhibitor,,0.1 µM,inhibition,2.3%
NC(=O)c1ccc(C(=O)NOCc2cccc(F)c2)cc1,SIRT6,enzyme activity,inhibitor,fluorescence,100 µM,inhibition,74.1%
Nc1nonc1-n1cc(C(=O)N/N=C/c2ccc([N+](=O)[O-])cc2)nn1,SIRT6,enzyme activity,inhibitor,fluorescence,100 µM,remaining activity,24.8%
NC(=O)c1ccc(C(=O)NOCc2ccc(C(F)(F)F)cc2)cc1,SIRT6,enzyme activity,inhibitor,fluorescence,100 µM,inhibition,87%
Cn1c2c(c3ccc(Cl)c(Cl)c31)C(C#N)C1(CCOCC1)NC2=O (stereo not drawn),PBK,thermal stability,,DSF,10 µM,ΔTm,-0.4 °C
NS(=O)(=O)c1ccc(C(=O)NOCc2ccccc2)cc1,SIRT6,enzyme activity,inhibitor,fluorescence,100 µM,inhibition,47.4%
Nc1nonc1-n1cc(C(=O)N/N=C/c2cccc([N+](=O)[O-])c2O)nn1,SIRT6,enzyme activity,inhibitor,fluorescence,100 µM,remaining activity,41.4%
Cn1c2c(c3ccc(Cl)c(Cl)c31)C(C#N)C1(CCCC1)NC2=O (stereo not drawn),VRK1,thermal stability,,DSF,10 µM,ΔTm,0 °C
NC(=O)c1ccc(C(=O)NOCc2ccc(Cl)cc2)cc1,SIRT6,enzyme activity,inhibitor,fluorescence,100 µM,inhibition,79.5%
NS(=O)(=O)c1ccc(Nc2nc(-c3ccc(F)cc3)c3ccccc3n2)cc1,BRD7,binding,,competition with immobilised ligand,1 µM,remaining binding,76%
CC(N)c1ccc(C(=O)NOCc2ccc(C(F)(F)F)cc2)cc1 (stereo not drawn),SIRT6,enzyme activity,inhibitor,fluorescence,100 µM,inhibition,89.2%
Cn1c2c(c3ccc(Cl)c(Cl)c31)C(C#N)C(C)(C)NC2=O (stereo not drawn),PBK,thermal stability,,DSF,10 µM,ΔTm,-0.6 °C
Nc1nonc1-n1cc(C(=O)N/N=C/c2ccccc2Cl)nn1,SIRT6,enzyme activity,inhibitor,fluorescence,100 µM,remaining activity,22.8%
Cc1ccc(C(=O)Nc2ccc(CN3CCN(C)CC3)c(C(F)(F)F)c2)cc1C#Cc1cnc2cccnn12,"Serine/threonine-protein kinase TNNI3K (TNNI3K, Homo sapiens, UniProt Q59H18)",cell-free assay,,,23.5 nM,remaining signal,50%
Oc1ccc(-c2nc(-c3ccncc3)c(-c3ccc(F)cc3)[nH]2)cc1,BRD7,thermal stability,,DSF,10 µM,ΔTm,1.3 °C
Cn1c2c(Cl)c(Cl)ccc2c2cn[nH]c(=O)c21,PBK,thermal stability,,DSF,10 µM,ΔTm,-0.3 °C
Nc1nonc1-n1cc(C(=O)N/N=C/c2ccc(C(F)(F)F)cc2[N+](=O)[O-])nn1,SIRT6,enzyme activity,inhibitor,fluorescence,100 µM,remaining activity,24.9%
CCN1CCC2(CC1)NC(=O)c1c(c3ccc(Cl)c(Cl)c3n1C)C2C#N (racemic),VRK1,thermal stability,,DSF,10 µM,ΔTm,-0.4 °C
O=C(Nc1ccc(S(=O)(=O)N2CCC(Cl)CC2)cc1)c1ccc([N+](=O)[O-])o1,"Voltage-dependent L-type calcium channel subunit alpha-1C (Cacna1c, Rattus norvegicus, UniProt P22002)",cell-free assay,,,10 µM,inhibition,6%
CCCOc1ccc(OC)c(F)c1C(=O)c1ccc(C(=O)N[C@@H]2CNC[C@H]2NC(=O)c2ccc3[nH]ncc3c2)cc1,"Angiopoietin-1 receptor (TEK, Homo sapiens, UniProt Q02763, Y897S)",enzyme activity,inhibitor,,10 µM,remaining activity,47%
Cn1c2c(c3ccc(Cl)c(Cl)c31)C(C#N)C1(CCNCC1)NC2=O (racemic),PBK,thermal stability,,DSF,10 µM,ΔTm,-0.9 °C
Nc1ncnc2occ(-c3ccc(NC(=O)Nc4cc(C(F)(F)F)ccc4F)cc3)c12,ALK C1156Y,cell-free assay,,,20 µM,remaining signal,1.1%
Nc1nonc1-n1cc(C(=O)N/N=C/c2ccc(F)cc2)nn1,SIRT6,enzyme activity,inhibitor,fluorescence,100 µM,remaining activity,43%
CNC(=O)c1ccc(C(=O)NOCc2ccc(C(F)(F)F)cc2)cc1,SIRT6,enzyme activity,inhibitor,fluorescence,100 µM,inhibition,35.3%
Cc1cnc(Nc2ccc(OCCN3CCCC3)cc2)nc1Nc1cccc(S(=O)(=O)NC(C)(C)C)c1,BRD7,thermal stability,,DSF,10 µM,ΔTm,0.22 °C
CCC1(CC)NC(=O)c2c(c3ccc(Cl)c(Cl)c3n2C)C1C#N (stereo not drawn),VRK1,thermal stability,,DSF,10 µM,ΔTm,0 °C
NC(=O)c1ccc(C(=O)NOCc2cccc(Br)c2)cc1,SIRT6,enzyme activity,inhibitor,fluorescence,100 µM,inhibition,82.3%
Nc1nonc1-n1cc(C(=O)N/N=C/c2cccnc2)nn1,SIRT6,enzyme activity,inhibitor,fluorescence,100 µM,remaining activity,26%
COc1cc(Cl)c(C(=O)N[C@@H](CN[C@H]2CC[C@@H](N)CC2)Cc2ccc(C#N)cc2)cc1-c1ccc(CN[C@H](C)c2ccc(C)cc2)o1,"[Pyruvate dehydrogenase (acetyl-transferring)] kinase isozyme 4, mitochondrial (PDK4, Homo sapiens, UniProt Q16654)",enzyme activity,inhibitor,,1 µM,remaining activity,103%
Cn1c2c(c3ccccc31)C(C#N)C(C)(C)NC2=O (stereo not drawn),VRK1,thermal stability,,DSF,10 µM,ΔTm,-0.1 °C
Nc1nonc1-n1cc(C(=O)N/N=C/c2ccc(C(F)(F)F)cc2C(F)(F)F)nn1,SIRT6,enzyme activity,inhibitor,fluorescence,100 µM,remaining activity,32.5%
